Experimental data from ChEMBL document CHEMBL4251664, “Biocompatible Boron-Containing Prodrugs of Belinostat for the Potential Treatment of Solid Tumors” (ACS Med Chem Lett, 2018).

Assays:
[1] = Drug level in human HeLa cells treated with (E)-3-(3-(N-phenylsulfamoyl)phenyl)-N-(4-(4,4,5,5-tetramethyl-1,3,2-dioxaborolan-2-yl)benzyloxy)acrylamide measured after 1 to 6 days by UHPLC-MS/MS analysis; assay type: ADME, cell-based
How it was run: (§1)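 MDA-MB-231 or HeLa cells were incubated with the pinacol boronate prodrug, and culture medium was sampled daily from day 1 to day 6. The prodrug, boronic acid forms and belinostat were separated, identified and quantified by HPLC coupled to an Orbitrap mass spectrometer. Results are in ng/mL as mean ± SEM of triplicate experiments.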

[2] = Drug level in human MDA-MB-231 cells treated with (E)-3-(3-(N-phenylsulfamoyl)phenyl)-N-(4-(4,4,5,5-tetramethyl-1,3,2-dioxaborolan-2-yl)benzyloxy)acrylamide measured after 1 to 6 days by UHPLC-MS/MS analysis; assay type: ADME, cell-based; how it was run: as §1
HeLa [3] = experiment: Prodrug conversion in human HeLa cells assessed as (E)-3-((3-(3-(N-phenylsulfamoyl)phenyl)acrylamidooxy)methyl)phenylboronic acid level after 4 days by UHPLC-MS/MS analysis; assay type: ADME, cell-based; conditions: 96 h; how it was run: as §1
MDA-MB-231 [4] = experiment: Prodrug conversion in human MDA-MB-231 cells assessed as belinostat level after 4 days by UHPLC-MS/MS analysis; assay type: ADME, cell-based; conditions: mda-mb-231, 96 h; how it was run: as §1
MDA-MB-231 [5] = experiment: Prodrug conversion in human MDA-MB-231 cells assessed as (E)-3-((3-(3-(N-phenylsulfamoyl)phenyl)acrylamidooxy)methyl)phenylboronic acid level after 4 days by UHPLC-MS/MS analysis; assay type: ADME, cell-based; conditions: mda-mb-231, 96 h; how it was run: as §1
MDA-MB-231 [6] = experiment: Prodrug conversion in human MDA-MB-231 cells assessed as (E)-3-((3-(3-(N-phenylsulfamoyl)phenyl)acrylamidooxy)methyl)phenylboronic acid level after 2 days by UHPLC-MS/MS analysis; assay type: ADME, cell-based; conditions: mda-mb-231, 48 h; how it was run: as §1
HeLa [7] = experiment: Prodrug conversion in human HeLa cells assessed as belinostat level after 4 days by UHPLC-MS/MS analysis; assay type: ADME, cell-based; conditions: 96 h; how it was run: as §1
MDA-MB-231 [8] = experiment: Prodrug conversion in human MDA-MB-231 cells assessed as (E)-3-((3-(3-(N-phenylsulfamoyl)phenyl)acrylamidooxy)methyl)phenylboronic acid level after 3 days by UHPLC-MS/MS analysis; assay type: ADME, cell-based; conditions: mda-mb-231, 72 h; how it was run: as §1
A549 = experiment: Antiproliferative activity against human A549 cells after 72 hrs by resazurin dye based fluorescence assay; assay type: functional, cell-based; conditions: A549, 72 h
MDA-MB-231 [9] = experiment: Prodrug conversion in human MDA-MB-231 cells assessed as belinostat level after 6 days by UHPLC-MS/MS analysis; assay type: ADME, cell-based; conditions: mda-mb-231, 144 h; how it was run: as §1
HeLa [10] = experiment: Prodrug conversion in human HeLa cells assessed as (E)-3-((3-(3-(N-phenylsulfamoyl)phenyl)acrylamidooxy)methyl)phenylboronic acid level after 6 days by UHPLC-MS/MS analysis; assay type: ADME, cell-based; conditions: 144 h; how it was run: as §1
MDA-MB-231 [11] = experiment: Prodrug conversion in human MDA-MB-231 cells assessed as belinostat level after 1 day by UHPLC-MS/MS analysis; assay type: ADME, cell-based; conditions: mda-mb-231, 24 h; how it was run: as §1
HeLa [12] = experiment: Prodrug conversion in human HeLa cells assessed as belinostat level after 3 days by UHPLC-MS/MS analysis; assay type: ADME, cell-based; conditions: 72 h; how it was run: as §1
HeLa [13] = experiment: Prodrug conversion in human HeLa cells assessed as belinostat level after 2 days by UHPLC-MS/MS analysis; assay type: ADME, cell-based; conditions: 48 h; how it was run: as §1
HeLa [14] = experiment: Prodrug conversion in human HeLa cells assessed as (E)-3-((3-(3-(N-phenylsulfamoyl)phenyl)acrylamidooxy)methyl)phenylboronic acid level after 2 days by UHPLC-MS/MS analysis; assay type: ADME, cell-based; conditions: 48 h; how it was run: as §1
HeLa [15] = experiment: Antiproliferative activity against human HeLa cells after 72 hrs by resazurin dye based fluorescence assay; assay type: functional, cell-based
MDA-MB-231 [16] = experiment: Prodrug conversion in human MDA-MB-231 cells assessed as (E)-3-((3-(3-(N-phenylsulfamoyl)phenyl)acrylamidooxy)methyl)phenylboronic acid level after 6 days by UHPLC-MS/MS analysis; assay type: ADME, cell-based; conditions: mda-mb-231, 144 h; how it was run: as §1
HeLa [17] = experiment: Prodrug conversion in human HeLa cells assessed as (E)-3-((3-(3-(N-phenylsulfamoyl)phenyl)acrylamidooxy)methyl)phenylboronic acid level after 3 days by UHPLC-MS/MS analysis; assay type: ADME, cell-based; conditions: 72 h; how it was run: as §1
MDA-MB-231 [18] = experiment: Prodrug conversion in human MDA-MB-231 cells assessed as (E)-3-((3-(3-(N-phenylsulfamoyl)phenyl)acrylamidooxy)methyl)phenylboronic acid level after 5 days by UHPLC-MS/MS analysis; assay type: ADME, cell-based; conditions: mda-mb-231, 120 h; how it was run: as §1
MDA-MB-231 [19] = experiment: Prodrug conversion in human MDA-MB-231 cells assessed as belinostat level after 2 days by UHPLC-MS/MS analysis; assay type: ADME, cell-based; conditions: mda-mb-231, 48 h; how it was run: as §1
HeLa [20] = experiment: Prodrug conversion in human HeLa cells assessed as belinostat level after 5 days by UHPLC-MS/MS analysis; assay type: ADME, cell-based; conditions: 120 h; how it was run: as §1
HeLa [21] = experiment: Prodrug conversion in human HeLa cells assessed as (E)-3-((3-(3-(N-phenylsulfamoyl)phenyl)acrylamidooxy)methyl)phenylboronic acid level after 1 day by UHPLC-MS/MS analysis; assay type: ADME, cell-based; conditions: 24 h; how it was run: as §1
MDA-MB-231 [22] = experiment: Prodrug conversion in human MDA-MB-231 cells assessed as belinostat level after 3 days by UHPLC-MS/MS analysis; assay type: ADME, cell-based; conditions: mda-mb-231, 72 h; how it was run: as §1
HeLa [23] = experiment: Prodrug conversion in human HeLa cells assessed as belinostat level after 6 days by UHPLC-MS/MS analysis; assay type: ADME, cell-based; conditions: 144 h; how it was run: as §1
HeLa [24] = experiment: Prodrug conversion in human HeLa cells assessed as belinostat level after 1 day by UHPLC-MS/MS analysis; assay type: ADME, cell-based; conditions: 24 h; how it was run: as §1
MDA-MB-231 [25] = experiment: Prodrug conversion in human MDA-MB-231 cells assessed as belinostat level after 5 days by UHPLC-MS/MS analysis; assay type: ADME, cell-based; conditions: mda-mb-231, 120 h; how it was run: as §1
MDA-MB-231 [26] = experiment: Antiproliferative activity against human MDA-MB-231 cells after 72 hrs by resazurin dye based fluorescence assay; assay type: functional, cell-based; conditions: MDA-MB-231, 72 h
HeLa [27] = experiment: Prodrug conversion in human HeLa cells assessed as (E)-3-((3-(3-(N-phenylsulfamoyl)phenyl)acrylamidooxy)methyl)phenylboronic acid level after 5 days by UHPLC-MS/MS analysis; assay type: ADME, cell-based; conditions: 120 h; how it was run: as §1
MDA-MB-231 [28] = experiment: Prodrug conversion in human MDA-MB-231 cells assessed as (E)-3-((3-(3-(N-phenylsulfamoyl)phenyl)acrylamidooxy)methyl)phenylboronic acid level after 1 day by UHPLC-MS/MS analysis; assay type: ADME, cell-based; conditions: mda-mb-231, 24 h; how it was run: as §1
MCF7 [29] = experiment: Antitumor activity against human MCF7 cells implanted in ovariectomized nu/nu mouse assessed as tumor volume at 10 mg/kg, sc administered once daily for 22 days measured on day 12 during compound dosing (reference value: 869 +/- 173 mm3); assay type: functional
Mus musculus = experiment: Toxicity in ovariectomized nu/nu mouse implanted with human MCF7 cells assessed as effect on body weight at 10 mg/kg, sc administered once daily for 22 days; assay type: organism-based; conditions: in vivo, 528 h
How it was run: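 MCF-7 xenograft in mice, dosed 10 mg/kg/day by subcutaneous injection alongside a vehicle group. Treatment ran 22 days. Body weights were compared with the vehicle group, and tumour volume was measured over the same period. At the end, mice were sacrificed and tumours removed.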

[30] = Drug uptake in tumor of ovariectomized nu/nu mouse implanted with human MCF7 cells at 10 mg/kg, sc administered once daily for 22 days measured post last dose by HPLC-MS/MS analysis; assay type: ADME, organism-based, Neoplasm; conditions: female, read-out: Drug uptake
How it was run: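 After 22 days of 10 mg/kg/day subcutaneous dosing in MCF-7 xenograft mice, animals were sacrificed. Tumours were excised, homogenized and extracted, then analysed by HPLC–MS/MS for belinostat and the free boronic acid. Results are expressed as ng/g tissue.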

MCF-10A = experiment: Cytotoxicity against human MCF10A cells assessed as reduction in cell proliferation at 10 uM after 72 hrs by resazurin dye based fluorescence assay
MCF7 [31] = experiment: Antiproliferative activity against human MCF7 cells after 72 hrs by resazurin dye based fluorescence assay; assay type: functional, cell-based; conditions: MCF7, 72 h
MCF7 [32] = experiment: Antitumor activity against human MCF7 cells implanted in ovariectomized nu/nu mouse assessed as tumor volume at 10 mg/kg, sc administered once daily for 22 days measured post last dose relative to control; assay type: functional
MCF7 [33] = experiment: Antitumor activity against human MCF7 cells implanted in ovariectomized nu/nu mouse assessed as tumor volume at 10 mg/kg, sc administered once daily for 22 days measured post last dose (reference value: 869 +/- 173 mm3); assay type: functional
MCF7 [34] = experiment: Antitumor activity against human MCF7 cells implanted in ovariectomized nu/nu mouse assessed as tumor weight at 10 mg/kg, sc administered once daily for 22 days measured post last dose (reference value: 743 +/- 142 mg); assay type: functional
MCF7 [35] = experiment: Antitumor activity against human MCF7 cells implanted in ovariectomized nu/nu mouse assessed as tumor growth inhibition at 10 mg/kg, sc administered once daily for 22 days measured post last dose relative to control; assay type: functional; conditions: 528 h, read-out: TGI

Which Drug metabolism [1] does the source give for O=C(/C=C/c1cccc(S(=O)(=O)Nc2ccccc2)c1)NOCc1ccc(B(O)O)cc1 here?
Its Drug metabolism is “Metabolite_Detected”.

And the Drug metabolism [2]?
The Drug metabolism was “Metabolite_Detected”.

What does the source list for CC1(C)OB(c2cccc(CONC(=O)/C=C/c3cccc(S(=O)(=O)Nc4ccccc4)c3)c2)OC1(C)C?
Drug metabolism (HeLa [3]): 134.7 ng/mL; Drug metabolism (MDA-MB-231 [4]): Metabolite_Notdetected; Drug metabolism (MDA-MB-231 [5]): 198.8 ng/mL; Drug metabolism (MDA-MB-231 [6]): 262.9 ng/mL; Drug metabolism (HeLa [7]): Metabolite_Notdetected; Drug metabolism (MDA-MB-231 [8]): 199 ng/mL; IC50 (A549): 3600 nM; Drug metabolism (MDA-MB-231 [9]): Metabolite_Notdetected; Drug metabolism (HeLa [10]): 66.6 ng/mL; Drug metabolism (MDA-MB-231 [11]): Metabolite_Notdetected; Drug metabolism (HeLa [12]): Metabolite_Notdetected; Drug metabolism (HeLa [13]): Metabolite_Notdetected; Drug metabolism (HeLa [14]): 188.6 ng/mL; IC50 (HeLa [15]): 8320 nM; Drug metabolism (MDA-MB-231 [16]): 155.8 ng/mL; Drug metabolism (HeLa [17]): 147.9 ng/mL; Drug metabolism (MDA-MB-231 [18]): 168.5 ng/mL; Drug metabolism (MDA-MB-231 [19]): Metabolite_Notdetected; Drug metabolism (HeLa [20]): Metabolite_Notdetected; Drug metabolism (HeLa [21]): 303.2 ng/mL; Drug metabolism (MDA-MB-231 [22]): Metabolite_Notdetected; Drug metabolism (HeLa [23]): Metabolite_Notdetected; Drug metabolism (HeLa [24]): Metabolite_Notdetected; Drug metabolism (MDA-MB-231 [25]): Metabolite_Notdetected; IC50 (MDA-MB-231 [26]): 2030 nM; Drug metabolism (HeLa [27]): 97.2 ng/mL; Drug metabolism (MDA-MB-231 [28]): 359.1 ng/mL

For O=C(/C=C/c1cccc(S(=O)(=O)Nc2ccccc2)c1)NOCc1cccc(B(O)O)c1, which IC50 (A549) is on record?
The IC50 was 6580 nM.

What about the IC50 (HeLa [15]) of the same molecule?
Its IC50 is 12900 nM.

And the IC50 (MDA-MB-231 [26])?
Its IC50 is 2200 nM.

With O=C(/C=C/c1cccc(S(=O)(=O)Nc2ccccc2)c1)NO [BELINOSTAT] as the molecule, how does the Activity (MCF7 [29]) read?
Its Activity is 167 mm3.

What about the IC50 (A549) of the same molecule?
The IC50 was 77 nM.

What about the Activity (Mus musculus) of the same molecule?
The Activity was “Non-Toxic”.

What about the concentration at 528 h [30] of the same molecule?
The concentration at 528 h was 23.4 ng/g.

And the Activity (MCF-10A)?
The Activity was “Non-Toxic”.

And the IC50 (MCF7 [31])?
The IC50 was 96 nM.

And the T/C (MCF7 [32])?
The T/C was 22.3%.

What about the IC50 (HeLa [15]) of the same molecule?
Its IC50 is 87 nM.

What about the Activity (MCF7 [33]) of the same molecule?
The Activity was 194 mm3.

And the Activity (MCF7 [34])?
The Activity was 167 mg.

And the IC50 (MDA-MB-231 [26])?
The IC50 was 62 nM.

And the inhibition in vivo at 10 mg/kg (MCF7 [35])?
Its inhibition in vivo at 10 mg/kg is 77.7%.
